Results reported in paper PMC3102533 (ChemMedChem, 2009).

Target: T1, recombinant Lyp (Homo sapiens, UniProt Q9Y2R2)
T1 sequence (Q9Y2R2 2-309): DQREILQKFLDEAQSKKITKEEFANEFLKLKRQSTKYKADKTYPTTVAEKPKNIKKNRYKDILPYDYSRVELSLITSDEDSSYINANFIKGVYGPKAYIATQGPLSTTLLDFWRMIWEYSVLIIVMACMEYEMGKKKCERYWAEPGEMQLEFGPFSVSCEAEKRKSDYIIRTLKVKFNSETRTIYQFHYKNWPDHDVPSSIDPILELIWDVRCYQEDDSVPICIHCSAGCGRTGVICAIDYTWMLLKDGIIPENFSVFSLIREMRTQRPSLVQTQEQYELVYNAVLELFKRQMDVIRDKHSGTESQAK
Assay: Lyp enzymatic assay, IC50 measurements
Assay type: biochemical
Conditions: compared with compound 7 (analogue lacks the nitro group)
How it was run: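 GST-fused Lyp catalytic domain (residues 2–309) was expressed in E. coli BL21 DE3 and purified by glutathione affinity and Superdex S-200. DiFMUP hydrolysis was measured at 48 μM substrate (Km) and 30°C in 20 mM Bis-Tris pH 6.0 (ionic strength 20 mM, NaCl) with 1 mM DTT, 1% PEG 8000 and 5% DMSO. Initial rates were read at ex 360/em 460 nm and corrected with a no-enzyme control. IC50 came from fitting relative activity against inhibitor concentration.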

O=C(Nc1ccc(I)cc1C(=O)O)c1ccccc1 [2-benzamido-5-iodobenzoic acid]
fold less inhibitory activity against Lyp: 157 fold
